Results: ChEMBL document CHEMBL3351470, “Synthesis and Structure-Activity Relationships of α-Amino-γ-lactone Ketolides: A Novel Class of Macrolide Antibiotics” (2014)
In brackets after ≈: the same amount, converted by molar mass.

Tests used:
Format in all cases: functional
Staphylococcus aureus [1] = assay: Antibacterial activity against erythromycin-susceptible Staphylococcus aureus by agar microdilution method
Summary of the method: (§1)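 Strains from an in-house culture collection (Pliva Research Institute). MIC determined by agar microdilution following NCCLS standards and reported in μg/mL. Erythromycin-susceptible strains are listed as Ery-S; the panel also includes inducibly resistant (iMLS), constitutively resistant (MLSB) and efflux-resistant (M) strains.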

Staphylococcus aureus [2] = assay: Antibacterial activity against macrolide lincosamide- streptogramin B inducibly-resistant Staphylococcus aureus by agar microdilution method
Summary of the method: (§2)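 Agar microdilution MIC following NCCLS standards; strains taken from the Pliva Research Institute culture collection. Panel grouped by phenotype: erythromycin-susceptible, inducibly MLS-resistant (iMLS), constitutively MLSB-resistant and efflux-resistant (M). Azithromycin, telithromycin and cethromycin tested alongside as references. MIC reported in μg/mL.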

Staphylococcus aureus [3] = assay: Antibacterial activity against macrolide lincosamide- streptogramin B-resistant Staphylococcus aureus by agar microdilution method; summary of the method: as §2
Streptococcus pneumoniae [4] = assay: Antibacterial activity against erythromycin-susceptible Streptococcus pneumoniae by agar microdilution method; summary of the method: as §1
Streptococcus pneumoniae [5] = assay: Antibacterial activity against macrolide lincosamide- streptogramin B inducibly-resistant Streptococcus pneumoniae by agar microdilution method; summary of the method: as §2
Streptococcus pneumoniae [6] = assay: Antibacterial activity against efflux-resistant Streptococcus pneumoniae by agar microdilution method; summary of the method: as §2
Streptococcus pyogenes [7] = assay: Antibacterial activity against erythromycin-susceptible Streptococcus pyogenes by agar microdilution method; summary of the method: as §1
Streptococcus pyogenes [8] = assay: Antibacterial activity against macrolide lincosamide- streptogramin B inducibly-resistant Streptococcus pyogenes by agar microdilution method; summary of the method: as §2
Streptococcus pyogenes [9] = assay: Antibacterial activity against efflux-resistant Streptococcus pyogenes by agar microdilution method; summary of the method: as §2
Haemophilus influenzae = assay: Antibacterial activity against Haemophilus influenzae by agar microdilution method; summary of the method: as §1

Structure (SMILES)	MIC (Staphylococcus aureus [1]) [µg/mL]	MIC (Staphylococcus aureus [2]) [µg/mL]	MIC (Staphylococcus aureus [3]) [µg/mL]	MIC (Streptococcus pneumoniae [4]) [µg/mL]	MIC (Streptococcus pneumoniae [5]) [µg/mL]	MIC (Streptococcus pneumoniae [6]) [µg/mL]	MIC (Streptococcus pyogenes [7]) [µg/mL]	MIC (Streptococcus pyogenes [8]) [µg/mL]	MIC (Streptococcus pyogenes [9]) [µg/mL]	MIC (Haemophilus influenzae) [µg/mL]
CC[C@H]1OC(=O)[C@H](C)C(=O)[C@H](C)[C@@H](O[C@@H]2O[C@H](C)C[C@H](N(C)C)[C@H]2O)[C@](C)(OC)C[C@@H](C)C(=O)[C@H](C)[C@H]2C(NC(=O)CCc3cnc4c(OC)cccc4c3)C(=O)O[C@@]21C (some centres undefined)	0.5 (≈ 0.595 µM)	1 (≈ 1.19 µM)	> 64	≤ 0.125	0.25 (≈ 0.298 µM)	0.25 (≈ 0.298 µM)	≤ 0.125	0.5 (≈ 0.595 µM)	0.25 (≈ 0.298 µM)	1 (≈ 1.19 µM)
CC[C@H]1OC(=O)[C@H](C)C(=O)[C@H](C)[C@@H](O[C@@H]2O[C@H](C)C[C@H](N(C)C)[C@H]2O)[C@](C)(OC)C[C@@H](C)C(=O)[C@H](C)[C@H]2C(NC(=O)CCCCc3cnc4c(OC)cccc4c3)C(=O)O[C@@]21C (some centres undefined)	1 (≈ 1.15 µM)	1 (≈ 1.15 µM)	> 64	≤ 0.125	2 (≈ 2.3 µM)	4 (≈ 4.61 µM)	≤ 0.125	4 (≈ 4.61 µM)	4 (≈ 4.61 µM)	16 (≈ 18.4 µM)
CC[C@H]1OC(=O)[C@H](C)C(=O)[C@H](C)[C@@H](O[C@@H]2O[C@H](C)C[C@H](N(C)C)[C@H]2O)[C@](C)(OC)C[C@@H](C)C(=O)[C@H](C)[C@H]2C(NC(=O)CCc3ccc4ccccc4c3)C(=O)O[C@@]21C (some centres undefined)	1 (≈ 1.24 µM)	1 (≈ 1.24 µM)	> 64	≤ 0.125	2 (≈ 2.47 µM)	2 (≈ 2.47 µM)	≤ 0.125	4 (≈ 4.94 µM)	8 (≈ 9.89 µM)	2 (≈ 2.47 µM)
CC[C@H]1OC(=O)[C@H](C)C(=O)[C@H](C)[C@@H](O[C@@H]2O[C@H](C)C[C@H](N(C)C)[C@H]2O)[C@](C)(OC)C[C@@H](C)C(=O)[C@H](C)[C@H]2C(NC(=O)CCc3ccncc3)C(=O)O[C@@]21C (some centres undefined)	4 (≈ 5.26 µM)	8 (≈ 10.5 µM)	> 64	≤ 0.125	16 (≈ 21.1 µM)	8 (≈ 10.5 µM)	≤ 0.125	2 (≈ 2.63 µM)	2 (≈ 2.63 µM)	2 (≈ 2.63 µM)
CC[C@H]1OC(=O)[C@H](C)C(=O)[C@H](C)[C@@H](O[C@@H]2O[C@H](C)C[C@H](N(C)C)[C@H]2O)[C@](C)(OC)C[C@@H](C)C(=O)[C@H](C)[C@H]2C(NC(=O)/C=C/CCc3cnc4c(OC)cccc4c3)C(=O)O[C@@]21C (some centres undefined)	1 (≈ 1.15 µM)	1 (≈ 1.15 µM)	> 64	≤ 0.125	2 (≈ 2.31 µM)	2 (≈ 2.31 µM)	≤ 0.125	0.5 (≈ 0.577 µM)	2 (≈ 2.31 µM)	1 (≈ 1.15 µM)
CC[C@H]1OC(=O)[C@H](C)C(=O)[C@H](C)[C@@H](O[C@@H]2O[C@H](C)C[C@H](N(C)C)[C@H]2O)[C@](C)(OC)C[C@@H](C)C(=O)[C@H](C)[C@H]2C(NC(=O)CCc3cnc4ccc(OC)cc4c3)C(=O)O[C@@]21C (some centres undefined)	2 (≈ 2.38 µM)	1 (≈ 1.19 µM)	> 64	≤ 0.125	0.5 (≈ 0.595 µM)	0.5 (≈ 0.595 µM)	≤ 0.125	0.25 (≈ 0.298 µM)	0.5 (≈ 0.595 µM)	1 (≈ 1.19 µM)
CC[C@H]1OC(=O)[C@H](C)C(=O)[C@H](C)[C@@H](O[C@@H]2O[C@H](C)C[C@H](N(C)C)[C@H]2O)[C@](C)(OC)C[C@@H](C)C(=O)[C@H](C)[C@H]2C(NC(=O)CNC(=O)CSc3cnc4ccccc4n3)C(=O)O[C@@]21C (some centres undefined)	≤ 0.125	0.25 (≈ 0.282 µM)	> 64	0.25 (≈ 0.282 µM)	0.5 (≈ 0.564 µM)	0.5 (≈ 0.564 µM)	0.25 (≈ 0.282 µM)	1 (≈ 1.13 µM)	0.5 (≈ 0.564 µM)	2 (≈ 2.26 µM)
CC[C@H]1OC(=O)[C@H](C)C(=O)[C@H](C)[C@@H](O[C@@H]2O[C@H](C)C[C@H](N(C)C)[C@H]2O)[C@](C)(OC)C[C@@H](C)C(=O)[C@H](C)[C@H]2C(NC(=O)CCCCc3cnc4ccccc4c3)C(=O)O[C@@]21C (some centres undefined)	1 (≈ 1.19 µM)	2 (≈ 2.39 µM)	> 64	≤ 0.125	8 (≈ 9.55 µM)	4 (≈ 4.77 µM)	≤ 0.125	8 (≈ 9.55 µM)	16 (≈ 19.1 µM)	16 (≈ 19.1 µM)
CC[C@H]1OC(=O)[C@H](C)C(=O)[C@H](C)[C@@H](O[C@@H]2O[C@H](C)C[C@H](N(C)C)[C@H]2O)[C@](C)(OC)C[C@@H](C)C(=O)[C@H](C)[C@H]2C(NC(=O)CCCCc3cnc4ccc(OC)cc4c3)C(=O)O[C@@]21C (some centres undefined)	1 (≈ 1.15 µM)	2 (≈ 2.3 µM)	> 64	≤ 0.125	4 (≈ 4.61 µM)	4 (≈ 4.61 µM)	≤ 0.125	2 (≈ 2.3 µM)	4 (≈ 4.61 µM)	8 (≈ 9.22 µM)
CC[C@H]1OC(=O)[C@H](C)[C@@H](O[C@H]2C[C@@](C)(OC)[C@@H](O)[C@H](C)O2)[C@H](C)[C@@H](O[C@@H]2O[C@H](C)C[C@H](N(C)C)[C@H]2O)[C@](C)(O)C[C@@H](C)CN(C)[C@H](C)[C@@H](O)[C@]1(C)O [AZITHROMYCIN]	1 (≈ 1.34 µM)	> 64	> 64	≤ 0.125	> 64	4 (≈ 5.34 µM)	≤ 0.125	> 64	1 (≈ 1.34 µM)	1 (≈ 1.34 µM)
CC[C@H]1OC(=O)[C@H](C)C(=O)[C@H](C)[C@@H](O[C@@H]2O[C@H](C)C[C@H](N(C)C)[C@H]2O)[C@](C)(OCC=Cc2cnc3ccccc3c2)C[C@@H](C)C(=O)[C@H](C)[C@H]2NC(=O)O[C@@]21C [CETHROMYCIN]	≤ 0.125	0.25 (≈ 0.326 µM)	> 64	≤ 0.06	≤ 0.125		≤ 0.06	1 (≈ 1.31 µM)	≤ 0.125	2 (≈ 2.61 µM)
CC[C@H]1OC(=O)[C@H](C)C(=O)[C@H](C)[C@@H](O[C@@H]2O[C@H](C)C[C@H](N(C)C)[C@H]2O)[C@](C)(OC)C[C@@H](C)C(=O)[C@H](C)[C@H]2C(NC(=O)CCc3ccccn3)C(=O)O[C@@]21C (some centres undefined)	4 (≈ 5.26 µM)	4 (≈ 5.26 µM)	> 64	≤ 0.125	2 (≈ 2.63 µM)	2 (≈ 2.63 µM)	≤ 0.125	32 (≈ 42.1 µM)	4 (≈ 5.26 µM)	16 (≈ 21.1 µM)
CC[C@H]1OC(=O)[C@H](C)C(=O)[C@H](C)[C@@H](O[C@@H]2O[C@H](C)C[C@H](N(C)C)[C@H]2O)[C@](C)(OC)C[C@@H](C)C(=O)[C@H](C)[C@H]2C(N)C(=O)O[C@@]21C (some centres undefined)	1 (≈ 1.6 µM)	32 (≈ 51.1 µM)	> 64	≤ 0.125	> 64	8 (≈ 12.8 µM)	2 (≈ 3.19 µM)	> 64	8 (≈ 12.8 µM)	> 64
CC[C@H]1OC(=O)[C@H](C)C(=O)[C@H](C)[C@@H](O[C@@H]2O[C@H](C)C[C@H](N(C)C)[C@H]2O)[C@](C)(OC)C[C@@H](C)C(=O)[C@H](C)[C@H]2C(NC(=O)CCc3cnc4ccccc4c3)C(=O)O[C@@]21C (some centres undefined)	1 (≈ 1.23 µM)	1 (≈ 1.23 µM)	> 64	≤ 0.125	1 (≈ 1.23 µM)	0.5 (≈ 0.617 µM)	≤ 0.125	1 (≈ 1.23 µM)	2 (≈ 2.47 µM)	4 (≈ 4.94 µM)
CC[C@H]1OC(=O)[C@H](C)C(=O)[C@H](C)[C@@H](O[C@@H]2O[C@H](C)C[C@H](N(C)C)[C@H]2O)[C@](C)(OC)C[C@@H](C)C(=O)[C@H](C)[C@H]2C(NC(=O)CCc3ccccc3)C(=O)O[C@@]21C (some centres undefined)	4 (≈ 5.27 µM)	8 (≈ 10.5 µM)	> 64	≤ 0.125	16 (≈ 21.1 µM)	4 (≈ 5.27 µM)	0.5 (≈ 0.659 µM)	16 (≈ 21.1 µM)	8 (≈ 10.5 µM)	16 (≈ 21.1 µM)
CC[C@H]1OC(=O)[C@H](C)C(=O)[C@H](C)[C@@H](O[C@@H]2O[C@H](C)C[C@H](N(C)C)[C@H]2O)[C@](C)(OC)C[C@@H](C)C(=O)[C@H](C)[C@H]2C(NC(=O)/C=C/CCc3cnc4ccccc4c3)C(=O)O[C@@]21C (some centres undefined)	2 (≈ 2.39 µM)	2 (≈ 2.39 µM)	> 64	≤ 0.125	8 (≈ 9.57 µM)	1 (≈ 1.2 µM)	≤ 0.125	8 (≈ 9.57 µM)	4 (≈ 4.78 µM)	8 (≈ 9.57 µM)
CC[C@H]1OC(=O)[C@H](C)C(=O)[C@H](C)[C@@H](O[C@@H]2O[C@H](C)C[C@H](N(C)C)[C@H]2O)[C@](C)(OC)C[C@@H](C)C(=O)[C@H](C)[C@H]2C(NC(=O)/C=C/CCc3cnc4ccc(OC)cc4c3)C(=O)O[C@@]21C (some centres undefined)	2 (≈ 2.31 µM)	2 (≈ 2.31 µM)	> 64	≤ 0.125	8 (≈ 9.24 µM)	4 (≈ 4.62 µM)	≤ 0.125	0.25 (≈ 0.289 µM)	4 (≈ 4.62 µM)	1 (≈ 1.15 µM)
CC[C@H]1OC(=O)[C@H](C)C(=O)[C@H](C)[C@@H](O[C@@H]2O[C@H](C)C[C@H](N(C)C)[C@H]2O)[C@](C)(OC)C[C@@H](C)C(=O)[C@H](C)[C@H]2C(NC(=O)CSc3cnc4ccccc4n3)C(=O)O[C@@]21C (some centres undefined)	≤ 0.125	0.25 (≈ 0.302 µM)	> 64	≤ 0.06	≤ 0.125	0.25 (≈ 0.302 µM)	≤ 0.06	0.25 (≈ 0.302 µM)	0.25 (≈ 0.302 µM)	0.5 (≈ 0.603 µM)
